CSC inhib: cancer stem cell viability inhibitors, primary screen, luminescence | AID 2717, 2010 | cancer stem cell-like cells viability | 1.1% of 300,000 active | inhibition, % at 7.5 µM; in the data active = inhibition above about 75%; inconclusive = no clear call, values can overlap the other calls; tested in HMLE shEcad cells
T cruzi repl: inhibitors of intracellular T. cruzi growth, primary screen, luminescence, NIH3T3 host cells | T. cruzi beta-gal in NIH3T3, 90 h | inhibition, % (concentration not given with the values) | 1.4% of 300,000 active | AID 1885, 2009;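 active = mean inhibition across valid replicates above about 55%, limit read from the data; inconclusive = mean below that limit but half or more replicates reach it; inactive = mean below it, under half of replicates reach it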;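 note: signal also drops with host cell toxicity which is not excluded here; 0% = plate median of DMSO wells and 100% = zero luminescence signal; higher percent means less beta-gal luminescence so fewer parasites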
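Material: NIH/3T3 host cells with β-galactosidase reporter T. cruzi; Input: 5,000 host fibroblasts per well; Medium: DMEM, 2% fetal bovine serum; Compound: 50 nL DMSO compound solution per well; Schedule: 3 h host attachment, then at least 90 h co-culture; Detection: luminescent β-galactosidase signal after 60 min lysis.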
Mdm2 MdmX PPI: inhibitors of human Mdm2-MdmX association, primary screen, cell-based, luminescence, split luciferase, SaOS-2, uHTS. Protein Mdm4 (Homo sapiens) + E3 ubiquitin-protein ligase Mdm2 (Homo sapiens), …. 3% of 330,000 active. inhibition, % at 8 µM. SaOS-2 split-luciferase Mdm2/MdmX complementation;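 active = inhibition of at least 50% at 8 µM in the primary screen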
SKKanGAS inh: S. pyogenes SKKanGAS growth inhibitors in kanamycin, primary screen, streptokinase expression inhibitor project, SKKanGAS strain, BacTiter-Glo luminescence | 1.3% of 300,000 active | 6 h | AID 1662, 2009 | inhibition, % at 7.5 µM;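 active = mean replicate score, as percent of positive control median, at least 50; inconclusive = mean below 50 but one replicate at or above 50; inactive = mean and every replicate below 50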;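 note: strain carries kanamycin resistance gene driven by streptokinase promoter and grows in 40 µg/ml kanamycin; loss of luminescence reflects streptokinase promoter inhibition or plain growth inhibition; 0% = median of DMSO wells and 100% = positive control at its reference dose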
Calb FLC: C. albicans growth inhibition with fluconazole, primary screen, CaCi-2 strain, Alamar Blue fluorescence; 0.57% of 300,000 active; growth inhibition, % (concentration not given with the values); AID 1979, 2009; C. albicans CaCi-2 (fluconazole-resistant clinical isolate) + fluconazole, 48 h;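 active = growth inhibition above about 58% in most replicates, limit read from the data, passing the limit was not always enough; inconclusive = exactly half the replicates above a set limit; inactive = most replicates below a set limit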;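 note: all wells also contain fluconazole at 8 µg/ml as a sub-toxic cotreatment; 0% = median of DMSO wells and 100% = median of geldanamycin control wells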
Beta cell apopt: inhibitors of cytokine-induced beta cell apoptosis, primary screen, luminescence | protection from apoptosis, % (no concentration beside the values) | 0.8% of 300,000 active | INS-1E cytokine-induced death, ATP luminescence, 48 h; percent of positive-control rescue, neutral wells zero;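 active = Every replicate reaches about 75%, or at least half do and their mean reaches it too, limit read from the data; inconclusive = At least half of replicates reach the limit but their mean does not; inactive = Under half of replicates reach the limit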;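 note: 0% = cytokine-treated negative control wells and 100% = positive control rescue; higher means more ATP so stronger rescue from cytokine killing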
* hit, by the source's call; ? = inconclusive; nt = no result shown. In the library only some 5.7% were active in any assay of this set; here they are far more common.

SMILES	CSC inhib	T cruzi repl	Mdm2 MdmX PPI	SKKanGAS inh	Calb FLC	Beta cell apopt
CCN(CC)CCN(C(=O)c1ccc(C(=O)c2ccccc2)cc1)c1nc2cc3c(cc2s1)OCO3	-7.3	36.0	2.9	-6.0	-0.7	-7.0
NS(=O)(=O)c1ccc(N/N=C/c2ccccc2C(=O)O)c([N+](=O)[O-])c1	11.4	-18.8	9.3	6.1	-2.2	-4.8
Cc1nn(Cc2cccc(C(=O)Nc3ccn(Cc4c(F)c(F)cc(F)c4F)n3)c2)c(C)c1[N+](=O)[O-]	nt	68.0*	35.1	18.4	-10.4	0.5
O=C1C=C(c2ccccc2C(F)(F)F)C[C@@H](c2ccc3c(c2)OCO3)C1	38.9	nt	1.5	nt	nt	-2.2
C/C(CC(=O)Nc1cc(Cl)ccc1C)=N\NC(N)=O	-7.2	-7.9	-8.5	-19.8	9.0	-3.4
N#C/C(=C/c1ccc(N2CCCCC2)cc1)c1cccc(F)c1	nt	15.2	-64.1	-2.8	-6.1	2.3
Clc1ccc(/C=C/c2nc3ccccc3[nH]2)c(Cl)c1	-17.9	58.2*	-56.0	43.2	55.4	44.7
O=C(N/N=C/c1ccccc1O)c1ccc2c(c1)OCO2	29.6	-0.2	13.3	104.7*	13.6	95.4*
COc1cc(C#N)c(NS(=O)(=O)c2ccc3[nH]c(=O)sc3c2)cc1OC	-7.2	-14.6	7.5	2.1	4.3	-3.2
Cc1ccc(C)c(Nc2c([N+](=O)[O-])cc(C(=O)N3CC(=O)Nc4ccccc43)cc2[N+](=O)[O-])c1	7.1	65.7*	40.4	11.2	14.6	9.9
O=C(CSc1nc2ccccc2o1)Nc1ccccc1N1CCCCCC1	37.9	15.6	-0.6	58.9*	-25.0	-3.6
CCCCOc1ccc(Nc2cc(Cl)ccc2C(=O)O)cn1	21.4	-1.0	11.7	21.6	27.1	-2.8
O=S(=O)(Nc1nc2ccccc2s1)c1ccc(Cl)s1	51.8	-1.5	26.4	0.5	31.8	81.2*
CCOC(=O)/C=C(C)\C=C\c1c[nH]c2ccccc12	19.8	36.1	13.9	-2.7	0.4	-1.5
COc1cccc(-c2cc3nc4c(c(NCC(C)(C)CN(C)C)n3n2)CCCC4)c1	49.3	60.8*	37.6	4.3	-2.7	20.2
Nc1c(C(=O)c2ccco2)oc2ccccc12	-15.8	-2.0	-8.1	-8.7	-9.8	2.6
CS(=O)(=O)c1sc2nc(-c3cccs3)cc(-c3ccccc3)c2c1N	98.7*	nt	-28.2	40.9	11.4	2.1
O=C(/C=C/c1ccccc1)NC(=S)NNC(=O)c1ccco1	-11.7	-0.6	18.8	76.4*	-0.6	3.3
CC(=O)c1ccc(NC(=O)CSc2nc(N3CCOCC3)nc(N3CCOCC3)n2)cc1	30.4	1.5	-23.3	-7.4	1.9	4.7
Clc1ccc(/C=C/c2nc3ccccc3[nH]2)cc1	76.0*	33.0	-76.7	16.7	-3.8	31.0
CCOc1ccc(C(=O)/C=C/c2cn(CN3CCN(C)CC3)c3ccccc23)cc1	99.9*	nt	-59.5	nt	nt	-1.4
Cc1cc(NC(=O)c2ccc(C)s2)n(-c2nc3ccccc3[nH]2)n1	-2.4	44.5	22.8	52.0*	2.3	27.0
COCCN(Cc1cn[nH]c1-c1ccc2cc(OC)ccc2c1)C(C)C	nt	65.5*	-2.6	3.4	-4.6	nt
O=C(N/N=C/c1cc(Cl)cc([N+](=O)[O-])c1O)c1ccc2c(c1)OCO2	31.3	57.5*	35.8	2.3	-1.3	22.1
COc1ccc(-n2c(N)c(C(=O)Nc3c(C)n(C)n(-c4ccccc4)c3=O)c3nc4ccccc4nc32)cc1	8.2	5.6	32.5	14.8	-1.7	5.1
O=C(NC(=S)NNC(=O)c1ccco1)c1ccccc1	-3.1	-4.0	27.5	42.3	6.7	5.3

Bioassay records (PubChem)
